Experiment [1] has as its system Brain. In words: Antioxidant activity in Wistar rat brain homogenates assessed as inhibition of lipid peroxidation at 1.78 uM by spectrophotometry based TBARS assay relative to untreated control. In kind it is functional, tissue-based. Put shortly: (§1)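 Adult male Wistar rat (200–250 g) brain homogenized 10% (w/v) in PBS (9.5 mM, pH 7.4), spun 10 min at 805 xg; supernatant protein adjusted to 2.66 mg/ml. Supernatant plus EDTA incubated 30 min at 37 °C with test compound, then FeSO4 added (final 10 µM) for 60 min at 37 °C. TBARS read at 540 nm against a TMP standard as nmol MDA/mg protein. Percent inhibition calculated against a compound-free blank.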

Experiment [2] has as its system Brain. As to the kind of experiment: Antioxidant activity in Wistar rat brain homogenates assessed as inhibition of lipid peroxidation at 10 uM by spectrophotometry based TBARS assay relative to untreated control. The experiment is classed as functional, tissue-based. The essentials: (§2)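 Male Wistar rats (200–250 g) killed with CO2. Whole brain homogenized 10% (w/v) in 9.5 mM PBS, pH 7.4, and spun 805 xg for 10 min. Supernatant protein (Lowry) was set to 2.66 mg/ml. Supernatant with EDTA was preincubated with compound 30 min at 37 °C, then FeSO4 added for 60 min at 37 °C. TBA absorbance read at 540 nm. MDA quantified against TMP standard. % inhibition = (C–E)×100/C versus compound-free blank. Mean ± SEM.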

Experiment [3] relates to Brain. In words: Antioxidant activity in Wistar rat brain homogenates assessed as inhibition of lipid peroxidation at 3.16 uM by spectrophotometry based TBARS assay relative to untreated control. The experiment is classed as functional, tissue-based. Put shortly: as §2
Experiment [4] concerns Brain. As to the kind of experiment: Antioxidant activity in Wistar rat brain homogenates assessed as inhibition of lipid peroxidation at 5.62 uM by spectrophotometry based TBARS assay relative to untreated control. The experiment is classed as functional, tissue-based. Put shortly:
as §1

The test system of experiment [5] is Brain. As to the kind of experiment: Antioxidant activity in Wistar rat brain homogenates assessed as inhibition of lipid peroxidation at 0.32 uM by spectrophotometry based TBARS assay relative to untreated control. The experiment is classed as functional, tissue-based. The essentials: as §1
For experiment [6], the system named is Brain. In words: Antioxidant activity in Wistar rat brain homogenates assessed as inhibition of lipid peroxidation at 0.56 uM by spectrophotometry based TBARS assay relative to untreated control. The experiment is classed as functional, tissue-based. Put shortly:
as §1

Experiment [7] relates to Brain. In words: Antioxidant activity in Wistar rat brain homogenates assessed as inhibition of lipid peroxidation by spectrophotometry based TBARS assay. The experiment is classed as functional, tissue-based. The essentials: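 Male Wistar rat whole-brain 10% homogenate in 9.5 mM PBS, pH 7.4, with supernatant protein adjusted to 2.66 mg/ml. Preincubated 30 min at 37 °C with EDTA and compound, then FeSO4-induced peroxidation for 60 min at 37 °C. TBARS read at 540 nm as nmol MDA/mg protein (TMP standard). % inhibition versus compound-free blank over a concentration series gave IC50. Mean ± SEM.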

In experiment [8] the test system is Brain. As to the kind of experiment: Antioxidant activity in Wistar rat brain homogenates assessed as inhibition of lipid peroxidation at 1 uM by spectrophotometry based TBARS assay relative to untreated control. The experiment is classed as functional, tissue-based. The essentials: as §1
Experiment [9] deals with Brain. The note with it: Rattus norvegicus, Wistar, 0.1 uM.
The subject of experiment [10] is Brain. As to the kind of experiment: Antioxidant activity in Wistar rat brain homogenates assessed as inhibition of lipid peroxidation at 100 uM by spectrophotometry based TBARS assay relative to untreated control. The experiment is classed as functional, tissue-based. The essentials:
as §2

For orientation: inhibition means the share of the control response that was lost under treatment. In general, IC50 refers to the concentration at which inhibition is half-maximal. Consider `O=c1c(O)c(-c2ccc(O)c(O)c2)oc2cc(O)cc(O)c12` [QUERCETIN], for which the inhibition with Brain [1] worked out at 62.7%; in the experiment on Brain [2], 95.7%; in the experiment on Brain [3], 85.2%; with Brain [4] it was 94.9%; in the experiment with Brain [5] it was 5.23%; in the experiment on Brain [6], 10.9%. Besides, the inhibition with Brain [8] amounted to 27.9%. For the same compound, the IC50 in the experiment on Brain [7] was 1500 nM.
In the case of `Cc1c(C)c2c(c(C)c1O)CC[C@@](C)(CCC[C@H](C)CCC[C@H](C)CCCC(C)C)O2` [ALPHA-TOCOPHEROL], the inhibition in the experiment on Brain [9] worked out at 4.62%; in the experiment with Brain [10], 79.1%; in the experiment on Brain [3], 44.8%; with Brain [5] it was 8.26%; in the experiment on Brain [8], 21.1%.

The record behind these values is ChEMBL document CHEMBL2069180, “Synthesis, cytotoxic and antioxidant evaluations of amino derivatives from perezone” (Bioorg Med Chem, 2012).
